# Bioassay records (PubChem)
# Hits are enriched below; roughly 1.8% of the tested compounds scored in any of these assays.
# SIAE inh – inhibitors of human sialic acid acetylesterase SIAE; Q9HAT2; SIAE FP-Rh probe binding, fluorescence polarization; inhibition, % at 9.66 µM; 370,000 compounds, 0.69% hits; AID 1053197;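 active = inhibition above a cutoff: mean of compounds within the control limits plus 3 SD of those, cut at about 17% in these data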;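 also: 0% = plate median of compound wells and 100% = probe without SIAE protein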
# HTRA1 inhibitor – inhibitors of human serine peptidase HTRA1; AID 504803; recombinant HTRA1, FP-rhodamine activity-based probe, fluorescence polarization; Q92743; 340,000 compounds, 0.5% hits; inhibition, % at 5.96 µM; in the data active = inhibition above about 36%;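 also: 0% = enzyme with DMSO and 100% = wells lacking enzyme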
# Target sequence (Q92743 whole entry, looked up): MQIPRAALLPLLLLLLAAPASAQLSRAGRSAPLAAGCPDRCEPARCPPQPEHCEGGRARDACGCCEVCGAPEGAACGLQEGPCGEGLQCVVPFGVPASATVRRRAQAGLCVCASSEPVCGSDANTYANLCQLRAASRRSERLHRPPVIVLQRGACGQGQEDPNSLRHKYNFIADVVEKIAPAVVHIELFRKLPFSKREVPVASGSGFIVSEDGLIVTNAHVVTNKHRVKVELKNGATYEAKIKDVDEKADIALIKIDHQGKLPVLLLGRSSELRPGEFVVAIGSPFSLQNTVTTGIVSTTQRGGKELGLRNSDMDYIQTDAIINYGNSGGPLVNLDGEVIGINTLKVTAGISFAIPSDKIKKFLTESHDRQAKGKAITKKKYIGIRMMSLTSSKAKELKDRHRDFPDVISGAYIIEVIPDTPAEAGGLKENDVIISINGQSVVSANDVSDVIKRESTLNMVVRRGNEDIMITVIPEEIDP
# mABHD4 FP – inhibitors of mouse ABHD4; Q8VD66; purified mABHD4, FP-Rh probe fluorescence polarization; inhibition, % at 8.92 µM; 370,000 compounds, 0.54% hits; AID 720543;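 active = inhibition exceeding the mean over every tested compound plus 3 SD, cut at about 30% in these data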;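 also: 0% = plate median of compound wells and 100% = S159A mutant with DMSO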
#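 Test system: mouse ABHD4 enzyme, wild type. Reagent: FP-Rh fluorescent activity-based probe, added after compound pre-incubation. Timing: pre-incubation 45 min, probe exposure 60 min, at 25 °C. Technique: FP readout, ex 525 nm / em 598 nm. Benchmarks: high control S159A mutant with DMSO, low control median of compound wells.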
# DDE Tn6 FP inh – inhibitors of Tn6 peptide binding to human fibrin DD(E). P02675. Fibrin DD(E) TRITC-Tn6 fluorescence polarization displacement. inhibition, % at 8.3 µM. 370,000 compounds, 0.21% hits;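 active = inhibition above a per-campaign cutoff: mean of compounds within control limits plus 3 SD, cut at about 15% in these data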;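 also: 0% = median of all compound wells on the plate and 100% = blocking peptide control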
# TCR CD3 inh – inhibitors of human TCR-CD3 interaction. inhibition, % at 9.4 µM. AID 651800. TAMRA-labeled TCR probe fluorescence, biochemical. 360,000 compounds, 0.37% hits; in the data active = inhibition above about 19%;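 also: recombinant mutant TCR 2C K166C tagged with TAMRA read by polarization; 0% = receptor in buffer alone and 100% = receptor with positive control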
# DDE Tn7 FP inh – inhibitors of Tn7 peptide binding to human fibrin DD(E); P02675; FP displacement of FITC-Tn7 peptide from fibrin DD(E); 0% = median of compound wells per plate; inhibition, % at 8.3 µM; 370,000 compounds, 0.13% hits; AID 720508;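 active = inhibition above the mean of compounds falling within the control limits plus 3 SD of them, cut at about 14% in these data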;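 also: 0% = plate median of compound wells and 100% = 10 µM Aha-Tn7 peptide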
#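 Assay system: human fibrin DD(E). Input: DD(E) 2 µM final. Medium: Tris buffer with calcium and detergent, pH 7.8. Compound dosing: single point at 8.3 µM. Timing: 10 min plus 3 h, room temperature. Technique: fluorescence polarization of the labelled Tn7 tracer. Read-out: percent inhibition. Replicates: singlicate testing.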
# DDE Tn7 confirm – DD(E)-Tn7 binding inhibition, FP confirmation; shares compounds with DDE Tn7 FP inh; FP displacement of TRITC-Tn7 peptide from DD(E); 0% set at plate's compound-well median; inhibition, % at 8.3 µM; 460 compounds, 5% hits; AID 720628;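 active = inhibition above the campaign cutoff, the mean of compounds within control limits plus 3 SD, cut at about 14% in these data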;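 also: 100% = median FP of high control wells holding Aha-Tn7 inhibitor peptide; displacers lower polarization since freed probe rises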
# DDE Tn7 FP ctr – counter-screen hit for Tn7 peptide-fibrin DD(E) binding disruption | shares compounds with DDE Tn7 FP inh | TRITC-Tn7 probe displacement, fluorescence polarization | inhibition, % at 8.3 µM | 460 compounds, 3% hits;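 active = inhibition above the cutoff, the mean of compounds lying between the control bounds plus 3 SD of those compounds, cut at about 17% in these data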;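 also: 0% = median of compound sample wells and 100% = excess unlabeled Aha-Tn7 peptide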
# * = called active by the depositor; . = no result shown.
SMILES,SIAE inh,HTRA1 inhibitor,mABHD4 FP,DDE Tn6 FP inh,TCR CD3 inh,DDE Tn7 FP inh,DDE Tn7 confirm,DDE Tn7 FP ctr
O=C(COCc1ccncc1)N1CCN(c2ccc(F)cc2Cl)CC1,-1.3,.,4.4,3.0,.,-2.3,.,.
O=C1CCC2(CCC(c3ccccc3)CC2)N1CCCO (configuration not stated),5.5,.,-3.4,-2.2,.,2.3,.,.
Cc1ccc(CC(=O)Nc2ccc(F)c([N+](=O)[O-])c2)cc1,2.5,4.4,-5.6,4.1,1.0,14.7*,0.5,3.7
CC(=O)c1ccc(O)c(CC=C(C)C)c1,1.3,-0.6,-0.7,10.7,5.2,2.5,.,.
Cn1c(CN2CCCCC2)nc2cc(NC(=O)c3ccc(F)cc3)ccc21,-3.0,-3.2,-2.3,-0.9,5.8,15.4*,2.0,1.7
CCn1c2ccccc2c2cc(NC(=O)COC(=O)c3cccc(F)c3)ccc21,4.2,.,0.7,7.0,.,1.0,.,.
CCCCNC[C@@]12CO[C@H](c3ccc(Cl)cc3)N1[C@@H](c1ccc(Cl)cc1)SC2,-0.7,.,-10.0,4.0,.,2.2,.,.
O=C(OCC#CCSc1nnc(-c2cccc3ccccc23)o1)C1CCC1,4.0,.,-10.8,-3.1,.,3.8,.,.
CC(=O)c1ccc2c(c1)C1C=CCC1C(c1ccncc1)N2 (configuration not stated),7.7,14.7,20.7,2.1,-0.3,-0.7,.,.
COc1ccc(NC(=O)CN2C(=O)C(C)Oc3ccccc32)cc1OC (configuration not stated),-2.6,-7.6,-0.4,2.4,9.9,14.2*,-1.3,-3.3
Cc1ccc(-c2c(C#N)c(N)n(-c3ccc(Cl)cc3)c(=O)c2C#N)cc1,-8.2,.,1.4,3.2,-0.5,13.8*,-3.4,-7.5
O=C(CSc1nnc(-c2ccc(Cl)cc2)n1Cc1ccco1)Nc1ccc(S(=O)(=O)Nc2nccs2)cc1,-27.6,.,-33.5,5.7,.,-3.5,.,.
C[C@H]1CN([C@@H](C)CO)C(=O)c2cccc(NC(=O)Nc3ccc(C(F)(F)F)cc3)c2O[C@@H]1CN(C)Cc1ccc(Cl)c(Cl)c1,-49.3,-80.0,-53.8,-2.5,10.7,-5.3,.,.
CCOC(=O)C1=CN(Cc2ccco2)S(=O)(=O)N(C)C1c1ccc2ccccc2c1 (configuration not stated),0.6,-21.0,-4.8,-1.2,-7.2,15.4*,2.5,-3.4
CCOC(=O)C1CCN(CC(=O)N2CCc3ccccc32)CC1,-1.2,3.6,1.3,5.5,2.5,13.8*,-2.7,-3.2
COc1ccc(C2COc3cc(O)ccc3C2)c(OC)c1O (configuration not stated),4.6,-6.0,1.9,1.6,-9.5,-6.6,.,.
Cc1ccc(C(NC(=O)N2CCCCC2)=C(Cl)Cl)cc1F,-2.3,3.1,7.3,2.5,-2.5,15.3*,4.8,1.6
Cc1ccc(C2C(C(=O)c3cccs3)=C(O)C(=O)N2c2nnc(C)s2)cc1 (configuration not stated),-2.8,-4.9,-11.6,-4.3,-2.6,31.6*,3.3,-1.1
Oc1c(C(Nc2cccc(C(F)(F)F)c2)c2ccncc2)ccc2cccnc12 (configuration not stated),-0.3,25.4,11.2,-5.1,-5.3,2.6,.,.
COc1ccc(OC)c(NC(=O)c2ccc(-c3cccs3)cc2)c1,-2.5,-32.2,-17.5,-6.6,3.2,14.8*,7.2,2.5
O=c1oc2ccccc2nc1/C=C(O)/C=C/c1ccc(F)cc1,0.1,3.0,23.7,-7.8,1.5,-7.2,.,.
COc1ccc(C=Nn2c(-c3ccc(F)cc3)n[nH]c2=S)cc1OCc1ccccc1,4.5,.,1.9,2.4,.,1.9,.,.
O=C(CSc1nc2c(cnn2-c2ccc(F)cc2)c(=O)[nH]1)N1CCCCC1,-0.6,-7.6,0.9,3.3,2.6,14.6*,0.8,0.4
C[C@H](CO)N1C[C@H](C)[C@@H](CN(C)S(=O)(=O)c2cccs2)Oc2ccc(NC(=O)Nc3ccccc3)cc2C1=O,-25.6,-21.8,-12.7,-6.2,-3.8,-0.4,.,.
COc1cc(N)c2ncccc2c1SC,11.7,10.3,16.9,6.0,-3.9,2.3,.,.
SMILES,SIAE inh,HTRA1 inhibitor,mABHD4 FP,DDE Tn6 FP inh,TCR CD3 inh,DDE Tn7 FP inh,DDE Tn7 confirm,DDE Tn7 FP ctr
COC(=O)C1CN(Cc2ccc(OC)cc2)CCS(=O)(=O)N1Cc1ccc(C(F)(F)F)cc1 (configuration not stated),2.3,.,-10.7,-1.8,.,-6.8,.,.
COc1ccc([C@H]2OC(=O)C[C@H]2C(=O)N2CCCC2)cc1OC,-1.4,.,0.9,-4.4,.,-1.8,.,.
CCN(CC)S(=O)(=O)c1cccc(C(=O)N/N=C2\CCCC(=O)C2)c1,4.7,4.4,0.6,7.9,-3.7,25.3*,1.4,2.5
Nn1c(SCC(=O)Nc2cccc3ccccc23)nnc1-c1n[nH]c2c1CCC2,0.0,.,3.6,-3.4,.,-1.4,.,.
CC1=CC(C)(C)Nc2ccc(OC(=O)CN3C(=O)c4ccccc4C3=O)cc21,3.6,-1.4,18.3,-2.1,-2.1,-4.6,.,.
O=C(CCl)NC(Cc1ccccc1)c1ccccc1 (configuration not stated),-1.1,0.3,2.4,5.1,6.8,14.7*,-5.3,-7.3
CC(C)C(=O)Nc1nnc(COc2ccc(Cl)cc2)s1,-4.0,-1.4,-8.2,0.0,-3.1,14.5*,-2.6,-4.7
O=C(Nc1cccc(OC(F)(F)F)c1)c1ccc(-c2cccnc2)c2ccoc12,-4.7,.,-22.9,8.4,-6.9,14.0*,2.5,-9.7
COc1ccccc1N1CCN(CC(=O)c2c(C)[nH]c3ccccc23)CC1,-0.4,7.6,6.0,0.2,-8.2,16.0*,-2.5,-2.1
CN1CC=C2C(C#N)=C(N)C(C#N)(C#N)C(CCc3ccccc3)C2C1 (configuration not stated),.,13.9,.,.,.,.,.,.
CC(C)[C@@H]1NC(=O)[C@H]2C[C@@]3(c4ccccc4)c4ccccc4N[C@H]3N2C1=O,3.8,.,-0.8,0.3,.,-0.2,.,.
COC(=O)[C@]12C[C@H](CC(=O)N3CCC(c4ccccc4)CC3)C(=O)N(Cc3ccc(Cl)cc3Cl)C1=C[C@H](C(C)(C)C)O[C@@H]2C,-2.3,.,1.6,7.3,.,8.6,.,.
CC1CCC(NC(=O)c2cc3c(=O)n(C)c4ccccc4c3n2C)CC1 (configuration not stated),-4.0,-1.3,1.2,11.0,-2.3,14.3*,1.2,-2.2
CCc1ccc(C(=O)N2CCN(c3ccc(F)cc3)CC2)s1,-1.4,-2.0,2.0,3.8,8.8,16.3*,3.4,3.4
Clc1ccc(-n2c(SCc3cccc4ccccc34)nnc2-c2ccco2)cc1,0.3,.,-11.5,-9.8,.,14.5*,13.3,6.1
